Measured values: ChEMBL document CHEMBL3865794, “Novel securinine derivatives as topoisomerase I based antitumor agents” (Eur J Med Chem, 2016)
The source made the active and inactive calls. The calls are words filed in the database; no cut-off is given here.

Legend:
[1] = Growth inhibition of human A549 cells after 72 hrs by MTT assay; assay type: functional, cell-based; details: Homo sapiens, A549, 72 h
Summary of the method: (§1)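 Cells seeded at 5 × 10³ per well and incubated overnight in medium with 10% FBS. Medium then replaced with fresh medium containing compound at […] for 72 h. MTT (5 mg/mL stock, 20 µL per well) added for 4 h at 37 °C, formazan dissolved in DMSO, absorbance read at 570 nm. Each dose run in parallel triplicate. IC50 taken from mean absorbance versus concentration curves.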

[2] = Growth inhibition of human HeLa cells after 72 hrs by MTT assay; assay type: functional, cell-based; details: Homo sapiens, HeLa, 72 h; summary of the method: as §1
[3] = Growth inhibition of human HepG2 cells after 72 hrs by MTT assay; assay type: functional, cell-based; details: Homo sapiens, HepG2, 72 h; summary of the method: as §1
[4] = Growth inhibition of human SH-SY5Y cells after 72 hrs by MTT assay; assay type: functional, cell-based; details: Homo sapiens, SH-SY5Y, 72 h; summary of the method: as §1
Bos taurus [5] = organism: Bos taurus; experiment: Inhibition of calf thymus DNA topoisomerase 1-mediated DNA cleavage assessed as drug-enzyme-DNA covalent ternary complex formation by measuring increase in linear band using negatively supercoiled pBR322 plasmid DNA as substrate at 25 to 50 uM after 30 mins by agarose gel electrophoresis
Summary of the method: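 Calf thymus Topo I (30 units) and negatively supercoiled pBR322 in Topo I buffer (pH 7.5), 30 min at 37 °C. Test compounds at 25–200, camptothecin at […]. Trapped with 1% SDS, then proteinase K 0.8 mg/mL, 10 min at 50 °C. 1% agarose/TAE run 30 min at 60 V, ethidium bromide stain, second 30-min electrophoresis. Scored as supercoiled-to-nicked/linear conversion under UV.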

[6] = target: T1, DNA topoisomerase 1 (Homo sapiens) (UniProt P11387); experiment: Inhibition of DNA topoisomerase 1 (unknown origin) assessed as reduction in relaxation of supercoiled pBR322 plasmid DNA at 100 uM incubated for 30 mins by agarose gel electrophoresis relative to control
T1 sequence (whole entry): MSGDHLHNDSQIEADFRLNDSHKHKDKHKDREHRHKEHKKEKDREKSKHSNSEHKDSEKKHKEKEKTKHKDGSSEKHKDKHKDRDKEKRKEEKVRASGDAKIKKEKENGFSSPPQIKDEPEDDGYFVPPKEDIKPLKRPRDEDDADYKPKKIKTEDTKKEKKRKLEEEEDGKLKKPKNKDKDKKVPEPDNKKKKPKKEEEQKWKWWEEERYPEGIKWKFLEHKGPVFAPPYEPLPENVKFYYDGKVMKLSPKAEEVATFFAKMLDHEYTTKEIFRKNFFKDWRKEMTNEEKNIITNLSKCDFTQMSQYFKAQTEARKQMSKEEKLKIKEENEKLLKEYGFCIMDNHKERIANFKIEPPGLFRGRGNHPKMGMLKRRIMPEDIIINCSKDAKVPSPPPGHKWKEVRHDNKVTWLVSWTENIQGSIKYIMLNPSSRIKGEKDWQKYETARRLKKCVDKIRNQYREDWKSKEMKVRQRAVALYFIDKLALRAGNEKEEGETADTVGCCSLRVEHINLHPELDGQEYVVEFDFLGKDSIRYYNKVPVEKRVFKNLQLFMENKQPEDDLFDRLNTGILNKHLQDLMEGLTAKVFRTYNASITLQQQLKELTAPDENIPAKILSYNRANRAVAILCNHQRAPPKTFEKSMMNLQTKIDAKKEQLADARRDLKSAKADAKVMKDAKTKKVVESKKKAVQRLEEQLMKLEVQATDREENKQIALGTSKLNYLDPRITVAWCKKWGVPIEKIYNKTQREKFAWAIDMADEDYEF
Summary of the method: (§2)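 Supercoiled pBR322 DNA incubated with Topo I in the presence or absence of compound for 30 min at 37 °C. Reaction stopped with dye solution of bromophenol blue, xylene cyanol and glycerol. Products run on 1% agarose in 1× TAE for 40 min, then EB-stained and UV-imaged. Inhibition rate derived from gel gray-scale analysis relative to control. Camptothecin served as positive control.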

[7] = target: T1, DNA topoisomerase 1 (Homo sapiens); experiment: Inhibition of DNA topoisomerase 1 (unknown origin) assessed as reduction in relaxation of supercoiled pBR322 plasmid DNA incubated for 30 mins by agarose gel electrophoresis; summary of the method: as §2
[8] = Growth inhibition of human L02 cells after 72 hrs by MTT assay; assay type: cell-based; details: L02, 72 h; summary of the method: as §1
A549 = experiment: Selectivity index, ratio of IC50 for human L02 cells to IC50 for human A549 cells; assay type: functional
[9] = Antiproliferative activity against human SW480 cells after 48 hrs by MTT assay; assay type: functional, cell-based; details: SW480, 48 h
[10] = target: T1, DNA topoisomerase 1 (Homo sapiens); experiment: Inhibition of DNA topoisomerase 1 (unknown origin) assessed as reduction in topoisomerase 1-DNA complex formation preincubated for 20 mins followed by supercoiled pBR322 plasmid DNA addition measured after 3 mins by electrophoretic mobility shift assay
Bos taurus [11] = organism: Bos taurus; experiment: Inhibition of calf thymus DNA topoisomerase 1 assessed as DNA-insertion by measuring reduction in conversion of negatively supercoiled pBR322 plasmid DNA to relaxed DNA at 25 uM preincubated followed by substrate addition measured after 30 mins by ethidium bromide staining based agarose gel electrophoresis
Summary of the method: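 Calf thymus Topo I (20 units) and negatively supercoiled pBR322 DNA with test compound or ethidium bromide in Topo I buffer (50 mM Tris-HCl pH 7.5, 10 mM MgCl2, 50 mM KCl, 0.1 mM EDTA, 0.5 mM DTT, BSA), 30 min at 37 °C. 1% agarose gel in 1× TAE, 40 min. Ethidium bromide stain 30 min, UV imaging.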

SMILES | IC50 [1] | IC50 [2] | IC50 [3] | IC50 [4] | inhibition (Bos taurus [5]) | inhibition [6] | inhibition [7] | IC50 [8] | Ratio IC50 (A549) | IC50 [9] | inhibition [10] | inhibition (Bos taurus [11])
CC[C@@]1(O)C(=O)OCc2c1cc1n(c2=O)Cc2cc3ccccc3nc2-1 [CAMPTOTHECIN] | 0.12 µM | 59.1 µM | 29.8 µM | > 100 µM | Active | – | – | – | – | – | – | –
O=C1O[C@@]23C[C@@H](C=CC2=C1C(O)c1ccc([N+](=O)[O-])cc1)N1CCCC[C@@H]13 (stereo partly specified) | 2.21 µM | 8.26 µM | 4.13 µM | 8.5 µM | – | 56.7% | Dose-dependent effect | 16.7 µM | 6.26 - 7.56 | – | – | –
O=C1C=C2C=C[C@@H]3C[C@@]2(O1)[C@H]1CCCCN31 [SECURININE] | 23.6 µM | 50.2 µM | 36.9 µM | 78.9 µM | – | 23.9% | – | – | – | 25.9 µM | – | –
O=C1O[C@@]23C[C@@H](C=CC2=C1C(O)c1ccc(C(F)(F)F)cc1)N1CCCC[C@@H]13 (stereo in doubt; 4a-6) | 2.91 µM | 8.99 µM | 2.42 µM | 8.57 µM | – | – | – | 18.2 µM | 6.26 - 7.56 | – | – | –
O=C1O[C@@]23C[C@@H](C=CC2=C1[C@H](O)c1ccc([N+](=O)[O-])cc1)N1CCCC[C@@H]13 | 2.23 µM | 8 µM | 4.19 µM | 8.48 µM | – | – | – | – | – | – | Dose-dependent effect | –
CC[n+]1c(-c2ccccc2)c2cc(N)ccc2c2ccc(N)cc21 | – | – | – | – | – | – | – | – | – | – | – | Active
